An excerpt weighted towards active compounds, which were near 3.3% of everything screened.
HTR2A ag: mouse HTR2A agonism via beta-arrestin recruitment; 0.66% of 360,000 active; activation, % at 7.6 µM; CHO-K1 mHTR2A beta-arrestin complementation, luminescence; percent of 30 µM serotonin response;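 active = activation above a run cutoff, the mean activation of all tested compounds plus 3 SD, cut at about 14% in these data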;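 also: 0% = plate median of compound wells and 100% = 30 µM serotonin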
Hep lipid drop: hepatic lipid droplet formation modulation. AML12 mouse hepatocytes, oleate lipid droplets, BODIPY imaging. inhibition, % at 6.5 µM. 0.4% of 240,000 active;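 active = lipid droplet intensity inhibited by at least 50%, with more than 500 cells counted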
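Assay system: AML12 mouse liver cells | Compound: 6.5 µM single-point dosing | Schedule: Overnight exposure | Technique: Fluorescence imaging, 20x objective, two fields per well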
Arr AP2 block: inhibitors of human beta-arrestin and AP2 interaction; inhibition, % at 10 µM; AID 504490; 0.31% of 340,000 active; FITC-arrestin peptide / GST-AP2 beads, flow cytometry; AP2 beta2 appendage carries R879A mutation;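 active = inhibition above a set limit, near 3 SD of compounds lacking own fluorescence, cut at about 54% in these data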;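 also: plate controls were DMSO wells for no effect and 5 µM unlabelled arrestin peptide for full effect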
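System: GST-AP2 R879A glutathione beads | Also added: FITC-arrestin peptide, 50 nM | Times: 12 min plus 1 h, RT | Signal: Bead flow cytometry, FITC channel | Buffer or medium: PBS with 0.05% Tween 20 and 0.1% BSA | Read-out basis: Percent drop in bead-associated FITC signal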
CendR NRP1 mod: alters CendR peptide binding to human NRP-1 | O14786 | FAM-RPARPAR peptide binding to NRP-1, fluorescence polarization | inhibition, % at 25 µM | 0.85% of 360,000 active | AID 602438;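 active = inhibition or corrected inhibition above about 18%, plus a signal ratio from 0.5 to 1.5, limit read from the data, passing the limit was not always enough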
Target sequence (O14786 whole entry, looked up): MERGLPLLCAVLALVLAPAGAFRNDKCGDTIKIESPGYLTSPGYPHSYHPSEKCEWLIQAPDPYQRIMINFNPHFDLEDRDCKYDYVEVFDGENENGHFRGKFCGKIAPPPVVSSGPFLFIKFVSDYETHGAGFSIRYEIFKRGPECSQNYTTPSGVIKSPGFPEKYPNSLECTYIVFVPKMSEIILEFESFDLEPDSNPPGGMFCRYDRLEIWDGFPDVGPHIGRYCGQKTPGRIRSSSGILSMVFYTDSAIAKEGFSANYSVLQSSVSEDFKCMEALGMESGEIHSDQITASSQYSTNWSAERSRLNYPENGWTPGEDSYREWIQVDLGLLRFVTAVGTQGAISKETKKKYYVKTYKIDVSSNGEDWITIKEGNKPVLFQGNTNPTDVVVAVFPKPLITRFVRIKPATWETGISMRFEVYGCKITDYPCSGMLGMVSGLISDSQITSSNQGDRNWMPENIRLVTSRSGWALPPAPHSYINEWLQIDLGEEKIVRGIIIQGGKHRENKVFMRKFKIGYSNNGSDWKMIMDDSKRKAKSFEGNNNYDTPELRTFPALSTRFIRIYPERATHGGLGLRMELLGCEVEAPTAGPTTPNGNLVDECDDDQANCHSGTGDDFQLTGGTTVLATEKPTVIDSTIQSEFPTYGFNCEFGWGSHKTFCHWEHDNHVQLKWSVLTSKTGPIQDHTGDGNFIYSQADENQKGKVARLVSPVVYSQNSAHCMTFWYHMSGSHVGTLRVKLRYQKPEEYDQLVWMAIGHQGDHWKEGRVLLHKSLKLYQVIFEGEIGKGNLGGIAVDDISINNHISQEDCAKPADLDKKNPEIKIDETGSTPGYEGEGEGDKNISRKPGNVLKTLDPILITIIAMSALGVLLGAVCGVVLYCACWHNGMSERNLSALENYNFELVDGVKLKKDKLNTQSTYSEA
M18AAP inhibitor: PfM18AAP enzyme inhibition; recombinant PfM18AAP, H-Glu-NHMec fluorogenic cleavage; inhibition, % at 7.35 µM; 1.2% of 290,000 active; AID 1822;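 active = inhibition above the campaign mean inhibition over all tested compounds plus 3 SD, cut at about 28% in these data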;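 also: 0% = plate median of test compound wells and 100% = 2 mM ZnCl2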
HGIII-sPLA2 inh: Inhibits HGIII-sPLA2 liposome hydrolysis, primary screen; Q9NZ20; inhibition, % at 12.2 µM; QFRET BODIPY PC-A2 liposome hydrolysis, fluorescence; 0.56% of 370,000 active;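 active = inhibition above mean plus 3 SD of compounds lying within the high and low control bounds, cut at about 19% in these data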;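 also: 0% = median of test compound wells and 100% = no enzyme DMSO wells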
MOR ag counter: activates human mu opioid receptor in HTR2A counterscreen | AID 624380 | activation, % at 9.3 µM | U2OS OPRM1 beta-arrestin PathHunter, luminescence; DMSO 0%, DAMGO 9.3 µM 100% | shares compounds with HTR2A ag | 5.3% of 2,300 active;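 active = mean activation above the mean of DMSO-only wells plus 3 SD, cut at about 0.5% in these data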
HTR2A ag conf: confirmation of mouse HTR2A serotonin receptor agonists; 19% of 2,300 active; activation, % at 7.6 µM; shares compounds with HTR2A ag; CHO-K1 PathHunter beta-arrestin recruitment, luminescence; DMSO 0%, 30 µM serotonin 100%;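 active = mean activation across triplicates above the hit threshold derived in the original primary screen, cut at about 15% in these data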
* = called active by the depositor; . = not tested or not shown.

SMILES | HTR2A ag | Hep lipid drop | Arr AP2 block | CendR NRP1 mod | M18AAP inhibitor | HGIII-sPLA2 inh | MOR ag counter | HTR2A ag conf
CS(=O)(=O)c1ccc(S(=O)(=O)N2CCN(C(=O)C(O)c3ccccc3)CC2)cc1 (configuration not stated) | 1 | . | . | 8 | . | 4 | . | .
CCOc1ccccc1CNC(=O)CN1C(=O)CSc2ccc(S(=O)(=O)N3CCOCC3)cc21 | 3 | -8 | -11 | 11 | 2 | 7 | . | .
CN(C)/C=N/c1ncc(C(=O)c2ccc3ccccc3c2)s1 | -2 | . | 7 | 2 | -3 | -5 | . | .
CC(C(=O)O)c1ccc(C(=O)c2cccs2)cc1 (configuration not stated) | 18* | . | 4 | -7 | . | 5 | 0 | 49*
Cc1nc2c(-c3ccccc3)c(C)[nH]n2c(=O)c1Cc1ccccc1 | 59* | -1 | -13 | -4 | -8 | -3 | -1 | 33*
Cc1cccc(C(=O)Nc2cccc(C(=O)N3CCOCC3)c2)c1 | -2 | 22 | 1 | -8 | 4 | 1 | . | .
C[C@H]1[C@H](NC(=O)c2cccc(C(F)(F)F)c2)CC[C@@]23CCCN2C(=O)CCC[C@@H]13 | . | . | . | . | . | -1 | . | .
CCOc1ccc(C(=O)N2CCN(C(=O)c3ccco3)CC2)cc1OCC | 2 | -1 | 36 | -4 | 5 | 1 | . | .
COc1ccc2[nH]cc(CCNC(=O)C3CC(=O)N(c4ccc(Cl)cc4)C3)c2c1 (configuration not stated) | 16* | 0 | 27 | 13 | -2 | -30 | -1 | 3
O=C(c1ccccc1)N1CCC2CCN(S(=O)(=O)c3ccccc3)CC21 (configuration not stated) | . | . | . | . | . | 1 | . | .
COc1ccccc1CCCNC(=O)C1CCC(=O)N(Cc2ccccc2F)C1 (configuration not stated) | 1 | -3 | 17 | 5 | -6 | 6 | . | .
CCOc1cc(CN2CCN(C(=O)c3ccco3)CC2)ccc1OC | 18* | 1 | 18 | 23 | -11 | -1 | -1 | 71*
CCN(CC)C(=O)CCCc1c[nH]c2ccccc12 | -3 | 12 | 29 | -2 | 7 | -9 | . | .
COc1ccc(CN2CCN(c3ncccn3)CC2)c(OC)c1 | 39* | 2 | 17 | -14 | -11 | 4 | 0 | 99*
C/C(=N\NC(=O)c1ccccc1C)c1cccc([N+](=O)[O-])c1 | -1 | -5 | 21 | -5 | 5 | 5 | . | .
CN1CCC(N[C@@H](Cc2c[nH]c3ccccc23)C(=O)NCCCc2ccccc2)(C(=O)NCCc2c[nH]c3ccccc23)CC1 | . | . | . | . | . | -59 | . | .
C[C@H](O)[C@@H]1CN2CCc3c([nH]c4ccccc34)[C@@H]2C[C@@H]1N(C)C(=O)Nc1ccc(Br)cc1 | 16* | . | . | 2 | . | -6 | . | 27*
C=CCOC(=O)N1CCC(NS(=O)(=O)c2ccc3c(c2)CCN3C(C)=O)CC1 | . | . | . | . | . | 3 | . | .
COc1ccc(Cl)cc1NC(=O)COC(C)=O | 3 | 8 | -14 | -11 | -11 | 2 | . | .
CC(=O)NCc1nc2ccccc2n1C(C)C | 18* | 6 | -8 | -9 | -6 | -3 | 0 | -3
CC1CC(C)CN(CCOc2cccc(Cl)c2Cl)C1 (configuration not stated) | 30* | -26 | 46 | 1 | -6 | -1 | 0 | 78*
COC(=O)C1=C(C)N(Cc2ccc(C(F)(F)F)cc2)C(=NCc2ccccc2)NC1c1ccc(C(F)(F)F)cc1 (configuration not stated) | . | . | . | . | . | 8 | . | .
O=C(C1CCN(c2cncnc2)CC1)N1CCCC1 | . | . | . | . | . | 5 | . | .
COC(=O)C1=C(C)N(CCc2c[nH]c3ccc(OC)cc23)C(=O)C1 | 17* | 4 | 10 | -27 | -3 | -21 | -1 | 0
COC(=O)C1=C(C)N(C)C(=NCc2ccc3c(c2)OCO3)NC1c1ccc(C(F)(F)F)cc1 (configuration not stated) | . | . | . | . | . | -15 | . | .
SMILES | HTR2A ag | Hep lipid drop | Arr AP2 block | CendR NRP1 mod | M18AAP inhibitor | HGIII-sPLA2 inh | MOR ag counter | HTR2A ag conf
C[C@@]12CCC3[C@@](CCC4[C@@]3(C)CCC[C@@]4(C)C(=O)O)(CC1=O)C2 (some centres not stated) | 2 | . | 3 | 11 | . | 4 | . | .
Cc1nc(SCC(=O)NCCc2ccc(Cl)cc2)nc(C)c1C | 15* | . | 17 | 0 | 2 | 4 | -1 | -5
CCN(c1ccc(OC)cc1)S(=O)(=O)c1ccc2c(c1)CCN2C(=O)CCC(=O)O | 14* | -16 | 7 | 3 | -10 | 3 | 0 | 0
COc1cc(OC)c(C2C=CC(=O)CC2)c(OC)c1 (configuration not stated) | -1 | . | . | -1 | . | 9 | . | .
CCN(CC)C1CCN(C(=O)c2cc(COc3ccc(-n4cncn4)cc3)on2)C1 (configuration not stated) | 16* | -12 | 13 | -5 | 5 | -9 | -1 | -3
CC(CCc1ccc(O)cc1)NCCc1ccc(O)c(O)c1 (configuration not stated) | 27* | . | 40 | -5 | . | 10 | 0 | 120*
COc1ccc(C2=CC(c3sccc3C)n3nnnc3N2)cc1 (configuration not stated) | 15* | . | 5 | 8 | 0 | -10 | 0 | 2
COc1ccc(C)cc1S(=O)(=O)n1c([N+](=O)[O-])cnc1C | 15* | . | -12 | 4 | -4 | 3 | -1 | -3
CNC(=S)Nc1cc2oc3ccccc3c2cc1OC | 8 | 11 | -1 | -12 | 1 | 10 | . | .
Cc1cccc(N2CCN(CC(O)COc3ccc4ccccc4c3)CC2)c1 (configuration not stated) | 15* | . | 36 | 5 | . | 5 | 0 | 53*
Fc1ccc(CN2CCN(c3ncccn3)CC2)c(F)c1 | 10 | -1 | 23 | -17 | 1 | 8 | . | .
COc1ccc(CN2CCN(C(=O)c3ccco3)CC2)cc1 | 25* | . | -1 | -2 | -2 | 9 | -1 | 103*
COc1ccc(C(=O)C(=O)N2CCC(Cc3ccccc3)CC2)cc1OC | -3 | . | . | -21 | . | 10 | . | .
CCCS(=O)(=O)NC(=O)C1(C)CCN(C(=O)c2ccc(F)cc2Cl)C1 (configuration not stated) | 6 | . | . | 1 | . | . | . | .
Cc1csc(=O)n1CC(=O)OCC(=O)NNC(=O)c1ccc([N+](=O)[O-])cc1 | 15* | . | -12 | 0 | . | 7 | 0 | 1
Cc1cccc(C(=O)OCC(=O)c2c(N)n(CC(C)C)c(=O)n(C)c2=O)c1[N+](=O)[O-] | 17* | . | -9 | 2 | . | -17 | 0 | -1
